Experimental data reported in ChEMBL document CHEMBL1137254, “Structurally simple, potent, Plasmodium selective farnesyltransferase inhibitors that arrest the growth of malaria parasites” (J Med Chem, 2006).

What was measured:
[1] = molecular target: T1, Protein farnesyltransferase (PFT) (Plasmodium falciparum) (UniProt Q5EI73+Q5EI74); assay: Inhibition of Plasmodium falciparum PFT at 50 nM
[2] = Tmax in mouse at 50 mg/kg, po; format: ADME, organism-based; parameters: dose 50 mg/kg, route oral; conditions: in vivo
Summary of the method: (§1)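 Oral gavage at 50 mg/kg in 90% saline, 3% ethanol, 7% Tween; inhibitor concentration in plasma followed over 5 h. Values are averages of three animals per species (mice or rats). Reported parameters are AUC, Cmax, Tmax and elimination t1/2.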

[3] = molecular target: T1, Protein farnesyltransferase (PFT) (Plasmodium falciparum); assay: Inhibition of Plasmodium falciparum PFT at 5 nM
[4] = molecular target: T2, Protein farnesyltransferase (PFT) (Plasmodium falciparum, UniProt Q5EI73+Q5EI74); assay: Inhibition of Plasmodium falciparum PFT; format: protein-complex assay
T2 sequence (Q5EI73 whole entry): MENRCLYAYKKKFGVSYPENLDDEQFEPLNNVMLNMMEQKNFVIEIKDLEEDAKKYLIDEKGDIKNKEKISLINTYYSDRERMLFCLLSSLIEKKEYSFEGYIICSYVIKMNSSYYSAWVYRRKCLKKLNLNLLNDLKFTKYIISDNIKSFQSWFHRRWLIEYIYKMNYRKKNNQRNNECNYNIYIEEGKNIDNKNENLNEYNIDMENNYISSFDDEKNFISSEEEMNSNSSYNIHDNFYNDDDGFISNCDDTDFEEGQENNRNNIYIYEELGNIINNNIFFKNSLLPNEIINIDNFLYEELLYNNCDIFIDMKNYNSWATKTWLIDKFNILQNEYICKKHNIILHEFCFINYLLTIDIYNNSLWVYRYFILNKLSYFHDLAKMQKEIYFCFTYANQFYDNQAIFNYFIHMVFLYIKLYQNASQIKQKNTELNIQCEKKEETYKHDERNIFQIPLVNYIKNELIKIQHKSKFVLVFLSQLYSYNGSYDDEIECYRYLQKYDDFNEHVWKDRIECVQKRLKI
T2 sequence (Q5EI74 whole entry): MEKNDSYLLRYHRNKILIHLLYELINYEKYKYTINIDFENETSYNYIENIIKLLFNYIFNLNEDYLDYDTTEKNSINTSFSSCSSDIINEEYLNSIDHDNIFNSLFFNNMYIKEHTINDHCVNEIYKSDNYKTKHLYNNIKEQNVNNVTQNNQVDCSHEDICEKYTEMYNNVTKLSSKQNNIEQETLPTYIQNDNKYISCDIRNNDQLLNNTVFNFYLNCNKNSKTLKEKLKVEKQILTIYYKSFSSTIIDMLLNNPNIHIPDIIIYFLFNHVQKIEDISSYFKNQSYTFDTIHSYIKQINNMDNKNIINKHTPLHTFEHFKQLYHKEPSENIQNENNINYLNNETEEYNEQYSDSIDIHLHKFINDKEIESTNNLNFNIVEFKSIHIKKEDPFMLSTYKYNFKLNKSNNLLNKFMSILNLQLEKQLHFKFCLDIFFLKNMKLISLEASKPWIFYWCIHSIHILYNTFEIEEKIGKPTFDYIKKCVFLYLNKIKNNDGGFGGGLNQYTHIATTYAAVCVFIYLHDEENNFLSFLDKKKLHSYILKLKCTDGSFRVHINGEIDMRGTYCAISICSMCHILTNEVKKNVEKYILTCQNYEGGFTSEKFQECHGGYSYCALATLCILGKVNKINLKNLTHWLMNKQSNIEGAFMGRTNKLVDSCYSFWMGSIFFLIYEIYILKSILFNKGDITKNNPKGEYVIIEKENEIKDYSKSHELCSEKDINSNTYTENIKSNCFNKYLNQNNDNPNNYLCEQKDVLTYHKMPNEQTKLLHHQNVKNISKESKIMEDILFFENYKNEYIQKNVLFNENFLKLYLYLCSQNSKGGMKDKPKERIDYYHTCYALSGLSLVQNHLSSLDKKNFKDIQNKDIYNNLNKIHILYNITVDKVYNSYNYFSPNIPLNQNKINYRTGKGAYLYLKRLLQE

[5] = AUC in rat at 50 mg/kg, po; format: ADME, organism-based; parameters: dose 50 mg/kg, route oral; conditions: plasma
Summary of the method: as §1

[6] = Cmax in rat at 50 mg/kg, po; format: ADME, organism-based; parameters: dose 50 mg/kg, route oral; conditions: in vivo
Summary of the method: as §1

`Cc1ccccc1CN(CCN(Cc1cncn1C)c1ccc(C#N)cc1)S(=O)(=O)c1cn(C)cn1` gave an inhibition [1] of 99%, a Tmax [2] of 40 min and an inhibition [3] of 95%. For the same molecule, the IC50 [4] was 0.6 nM, the AUC [5] was 1.72 µM·h and the Cmax [6] was 1050 nM.
